Reference: ChEMBL document CHEMBL1133797, “Synthesis and structure--activity analysis of novel dihydropyridine derivatives to overcome multidrug resistance” (Bioorg Med Chem Lett, 2001)

Tests used:
KB 3-1 = assay: Resistance index determined as the ratio of IC50 of doxorubicin with compound (1 ug/mL) in KB VJ300 cells divided by the control tested in vitro; format: functional, Homo sapiens
Mus musculus [1] = assay: Survival days of vincristine (0.1 mg/kg, ip) treated mice after 100 mg/kg, ip dose divided by survival days of mice treated by vincristine (0.1 mg/kg, ip) alone; format: functional; conditions: route intraperitoneal
How it was run: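 Mice bearing P388 leukemia cells were given vincristine 0.1 mg/kg ip together with the test agent at 100 mg/kg ip. Survival days were recorded. Antitumor activity (%) is survival days with the combination divided by survival days of mice given vincristine 0.1 mg/kg ip alone.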

Rattus norvegicus = species on record: Rattus norvegicus; assay: Calcium antagonistic activity determined by the inhibitory effect on high-potassium depolarization-induced contracture in isolated rat aorta.; format: functional
Mus musculus [2] = assay: Survival days of vincristine (0.1 mg/kg, ip) treated mice after 30 mg/kg, ip dose divided by survival days of mice treated by vincristine (0.1 mg/kg, ip) alone; format: functional; conditions: route intraperitoneal
How it was run: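 In P388 leukemia-bearing mice, the test agent was dosed at 30 mg/kg ip with vincristine 0.1 mg/kg ip. Survival time was recorded. The value (%) is the ratio of survival days under the combination to survival days under vincristine 0.1 mg/kg ip alone.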

SMILES: CCCCCC1C(C(=O)OCCc2ccc(N(C)C)cc2)=C(C)N=C(C)/C1=C(/O)OCCCN1CCN(C(c2ccccc2)c2ccccc2)CC1 (stereo unspecified)
- Resistance index (KB 3-1): 23.5

SMILES: CCCCCC1C(C(=O)OCCCc2ccccc2)=C(C)N=C(C)/C1=C(/O)OCCCc1ccccc1 (stereo unspecified)
- Resistance index (KB 3-1): 22.7

SMILES: CCCCCC1C(C(=O)OCCN(C)Cc2ccccc2)=C(C)N=C(C)/C1=C(/O)OCCN(C)Cc1ccccc1 (stereo unspecified)
- Resistance index (KB 3-1): 3.9
- Activity (Mus musculus [1]): 128%
- IC50 (Rattus norvegicus): 115 µM

SMILES: CCCCCC1C(C(=O)OCCCc2ccccn2)=C(C)N=C(C)/C1=C(/O)OCCCN1CCN(C(c2ccccc2)c2ccccc2)CC1 (stereo unspecified)
- Resistance index (KB 3-1): 1.7
- Activity (Mus musculus [1]): 120%

SMILES: CCCCCC1C(C(=O)OCCCc2cccnc2)=C(C)N=C(C)/C1=C(/O)OCCCN1CCN(C(c2ccccc2)c2ccccc2)CC1 (stereo unspecified)
- Resistance index (KB 3-1): 1.1
- Activity (Mus musculus [2]): 143%
- IC50 (Rattus norvegicus): 175 µM

SMILES: CCCCCC1C(C(=O)OCCN(C)Cc2ccccc2)=C(C)N=C(C)/C1=C(/O)OCCCc1cccnc1 (stereo unspecified)
- Resistance index (KB 3-1): 1.4
- Activity (Mus musculus [1]): 144%
- IC50 (Rattus norvegicus): 135 µM

SMILES: CC1=NC(C)=C(C(=O)OCc2ccncc2)C(C2=C(C)SCCS2)/C1=C(\O)OCc1ccncc1 (stereo unspecified)
- IC50 (Rattus norvegicus): 8.7 µM

SMILES: CCCCCC1C(C(=O)OCCc2ccc(N(C)C)cc2)=C(C)N=C(C)/C1=C(/O)OCCc1ccc(N(C)C)cc1 (stereo unspecified)
- Resistance index (KB 3-1): 11.2

SMILES: CCCCCC1C(C(=O)OCCCc2cccnc2)=C(C)N=C(C)/C1=C(/O)OCCCc1cccnc1 (stereo unspecified)
- Resistance index (KB 3-1): 2
- Activity (Mus musculus [1]): 161%
- IC50 (Rattus norvegicus): 46 µM

SMILES: CCCCCC1C(C(=O)OCCCc2ccncc2)=C(C)N=C(C)/C1=C(/O)OCCCN1CCN(C(c2ccccc2)c2ccccc2)CC1 (stereo unspecified)
- Resistance index (KB 3-1): 1

SMILES: CCCCCC1C(C(=O)O/C=C/Cc2cccnc2)=C(C)N=C(C)/C1=C(/O)O/C=C/Cc1cccnc1 (stereo unspecified)
- Resistance index (KB 3-1): 1.8
- Activity (Mus musculus [1]): 89%

SMILES: CCCCCC1C(C(=O)OCCCc2cccnc2)=C(C)N=C(C)/C1=C(/O)OCCCN1CCN(Cc2ccccc2)CC1 (stereo unspecified)
- Resistance index (KB 3-1): 1
- Activity (Mus musculus [1]): 150%
- IC50 (Rattus norvegicus): 33 µM

SMILES: CCCCCC1C(C(=O)OCCCN2CCN(Cc3ccccc3)CC2)=C(C)N=C(C)/C1=C(/O)OCCCN1CCN(Cc2ccccc2)CC1 (stereo unspecified)
- Resistance index (KB 3-1): 1.1
- Activity (Mus musculus [1]): 127%
- IC50 (Rattus norvegicus): 230 µM

SMILES: CCCCCC1C(C(=O)OCCc2ccc(N(C)C)cc2)=C(C)N=C(C)/C1=C(/O)OCCCc1cccnc1 (stereo unspecified)
- Resistance index (KB 3-1): 1.8
- Activity (Mus musculus [1]): 125%
- IC50 (Rattus norvegicus): 45 µM

SMILES: COC(=O)C1=C(C)NC(C)=C(C(=O)OCCN(C)Cc2ccccc2)C1c1cccc([N+](=O)[O-])c1 (stereo unspecified) [NICARDIPINE]
- IC50 (Rattus norvegicus): 1.4 µM
